Reference: ChEMBL document CHEMBL3877315, “Synthesis, biological evaluation and molecular docking analysis of 2-phenyl-benzofuran-3-carboxamide derivatives as potential inhibitors of Staphylococcus aureus Sortase A” (Bioorg Med Chem, 2017)

Test: Inhibition of Staphylococcus aureus Sortase A delta 59 mutant using Abz-LPATG-Dnp as substrate preincubated for 1 hr followed by substrate addition measured after 30 mins by HPLC method
In short: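 His6-tagged SrtA59 expressed from pET28 in E. coli, IPTG-induced, Ni-NTA purified. Enzyme 5 µM was pre-incubated with inhibitor in DMSO (final 12.5~200 µM) for 1 h at 37 °C in 50 mM Tris-HCl pH 7.5, 150 mM NaCl, 5 mM CaCl₂, 0.05% Tween 20. Abz-LPATG-Dnp added at 10 µM final; stopped with HCl. G-Dnp peak area read at 355 nm by reverse-phase HPLC and compared with no-inhibitor control. IC50 taken at 50% decrease; three repeats.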

Row | Compound | IC50 [µM]
1 | CC(C)CNC(=O)c1c(-c2ccc(COC(=O)c3ccc([N+](=O)[O-])c(O)c3)cc2)oc2ccccc12 | 60.6
2 | COc1cc(OC)cc(C(=O)OCc2ccc(-c3oc4ccccc4c3C(=O)NCC(C)C)cc2)c1 | 62
3 | CC(C)CNC(=O)c1c(-c2ccc(COC(=O)/C=C/c3ccc(O)cc3)cc2)oc2ccccc12 | 158
4 | CC(C)CNC(=O)c1c(-c2ccc(COC(=O)c3cccc(O)c3)cc2)oc2ccccc12 | 50.6
5 | CC(C)CNC(=O)c1c(-c2ccc(COC(=O)c3ccc(F)cc3)cc2)oc2ccccc12 | > 200
6 | CC(C)CNC(=O)c1c(-c2ccc(COc3ccc(Cl)cc3)cc2)oc2ccccc12 | > 200
7 | CC(C)CNC(=O)c1c(-c2ccc(COC(=O)c3ccc(N)cc3)cc2)oc2ccccc12 | 52.3
8 | CC(C)CNC(=O)c1c(-c2ccc(COC(=O)c3ccc(O)cc3O)cc2)oc2ccccc12 | 57
9 | CC(C)CNC(=O)c1c(-c2ccc(COC(=O)Cc3ccc(O)c(O)c3)cc2)oc2ccccc12 | 30.8
10 | CC(C)CNC(=O)c1c(-c2ccc(COC(=O)Cc3ccc([N+](=O)[O-])cc3)cc2)oc2ccccc12 | > 200
11 | CC(C)CNC(=O)c1c(-c2ccc(COc3cccc(C=O)c3)cc2)oc2ccccc12 | 89
12 | COc1cc(C(=O)OCc2ccc(-c3oc4ccccc4c3C(=O)NCC(C)C)cc2)cc(OC)c1OC | 55.2
13 | CC(C)CNC(=O)c1c(-c2ccc(COC(=O)c3ccc(O)c(O)c3)cc2)oc2ccccc12 | 39.6
14 | CC(=O)c1cccc(OCc2ccc(-c3oc4ccccc4c3C(=O)NCC(C)C)cc2)c1 | 148
15 | CC(C)CNC(=O)c1c(-c2ccc(COC(=O)Cc3ccc(C(F)(F)F)cc3)cc2)oc2ccccc12 | > 200
16 | CC(C)CNC(=O)c1c(-c2ccc(COc3ccc(C#N)cc3)cc2)oc2ccccc12 | 97
17 | CC(C)CNC(=O)c1c(-c2ccc(COC(=O)c3ccc(S)cc3)cc2)oc2ccccc12 | 89.1
18 | CCCCNC(=O)c1c(-c2ccc(COC(=O)c3ccc(O)cc3)cc2)oc2ccccc12 | 186
19 | CC(C)CNC(=O)c1c(-c2ccc(COc3ccc(CO)cc3)cc2)oc2ccccc12 | 121

Row | Compound | IC50 [µM]
20 | CC(C)CNC(=O)c1c(-c2ccc(COC(=O)c3ccccc3[N+](=O)[O-])cc2)oc2ccccc12 | > 200
21 | CCCCNC(=O)c1c(-c2ccc(COc3ccc(C(=O)OC)cc3)cc2)oc2ccccc12 | > 200
22 | CC(C)CNC(=O)c1c(-c2ccc(COC(=O)Cc3ccc(O)cc3)cc2)oc2ccccc12 | 84
23 | CC(C)CNC(=O)c1c(-c2ccc(COC(=O)c3ccccc3O)cc2)oc2ccccc12 | 76.4
24 | CC(C)CNC(=O)c1c(-c2ccc(COC(=O)c3ccc(N(C)C)cc3)cc2)oc2ccccc12 | > 200
25 | Cc1ccc(OCc2ccc(-c3oc4ccccc4c3C(=O)NCC(C)C)cc2)cc1 | > 200
26 | CC(C)CNC(=O)c1c(-c2ccc(COc3ccc(S(C)(=O)=O)cc3)cc2)oc2ccccc12 | 132
27 | CC(C)CNC(=O)c1c(-c2ccc(COC(=O)Cc3ccccc3O)cc2)oc2ccccc12 | 89
28 | CC(C)CNC(=O)c1c(-c2ccc(COC(=O)c3ccc(O)cc3)cc2)oc2ccccc12 | 43
29 | CCCCNC(=O)c1c(-c2ccc(COC(=O)c3ccc(O)c(O)c3)cc2)oc2ccccc12 | 66
30 | CC(=O)Nc1ccc(OCc2ccc(-c3oc4ccccc4c3C(=O)NCC(C)C)cc2)cc1 | 171
31 | CC(C)CNC(=O)c1c(-c2ccc(COC(=O)c3ccccc3)cc2)oc2ccccc12 | 158
32 | CC(C)CNC(=O)c1c(-c2ccc(COC(=O)Cc3cccc(C(F)(F)F)c3)cc2)oc2ccccc12 | > 200
33 | CC(=O)Nc1cccc(OCc2ccc(-c3oc4ccccc4c3C(=O)NCC(C)C)cc2)c1 | 148
34 | CCCCNC(=O)c1c(-c2ccc(COc3ccc(S(C)(=O)=O)cc3)cc2)oc2ccccc12 | > 200
35 | CC(C)CNC(=O)c1c(-c2ccc(COc3cccc(O)c3)cc2)oc2ccccc12 | 86.4
36 | CC(C)CNC(=O)c1c(-c2ccc(COC(=O)Cc3cccc(O)c3)cc2)oc2ccccc12 | 76.3
37 | CC(C)CNC(=O)c1c(-c2ccc(COC(=O)c3cc(O)cc(O)c3)cc2)oc2ccccc12 | 34.5
38 | Para-Hydroxymercuribenzoic acid | 130
